Assay results taken from ChEMBL document CHEMBL1121813, “Dihydrochalcone sweeteners. A study of the atypical temporal phenomena” (1981).

Key:
Format in all cases: functional
Homo sapiens [1] = species: Homo sapiens; assay: Sweet / Bitter character at a concentration of 252 ppm (mean value)
Homo sapiens [2] = species: Homo sapiens; assay: Sweet character at a concentration of 252 ppm (mean value)
Summary of the method: (§1)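 Trained human sensory panel (Swartz method) tasted dilute aqueous solutions of the compounds, which had to be ≥95 weight percent pure and free of mutagenicity and toxicity. Taste character is reported as the mean value with 2S_m limits. Data deviating excessively at the 95% confidence level were rejected by the t-value method.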

Homo sapiens [3] = species: Homo sapiens; assay: Intensity calculated on a weight basis relative to an 85500 ppm sucrose solution at a concentration of 252 ppm (mean value)
Summary of the method: (§2)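 Trained human panel tasted aqueous solutions of purity-checked (≥95 weight percent) compounds cleared for mutagenicity and mouse oral toxicity. Weight-basis intensity I_w = perceived intensity × (85500 ppm sucrose / compound concentration in ppm). The mean is reported with 2S_m limits; data deviating excessively at 95% confidence were rejected by the t-value method.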

Homo sapiens [4] = species: Homo sapiens; assay: Number of taste judgments per compound
Homo sapiens [5] = species: Homo sapiens; assay: Percentage of judgments reporting an aftertaste at a concentration of 252 ppm and character thereof; Bitter
Summary of the method: (§3)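 Trained judges tasted aqueous solutions of the compounds, which had to be ≥95 weight percent pure and to have passed mutagenicity and single oral dose toxicity screening. The value is the percentage of panel judgments reporting an aftertaste. Where given, its character is recorded as sweet, bitter or bitter-sweet.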

Homo sapiens [6] = species: Homo sapiens; assay: Other taste character at a concentration of 252 ppm (mean value); summary of the method: as §1
Homo sapiens [7] = species: Homo sapiens; assay: Experimentally determined perceived intensity of compound at a concentration of 252 ppm (mean value)
Summary of the method: (§4)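 Trained human sensory panel of judges tasted aqueous solutions of the compound. Samples had to be ≥95 weight % pure (HPLC, proton titration, Karl Fischer), non-mutagenic in five Salmonella typhimurium strains with and without microsomal activation, and non-toxic in a single-oral-dose mouse test. Perceived intensity (Ip) was read from time–intensity curves at 4- or 6-s intervals and averaged. Outliers at the 95% level were rejected by t-value. Values reported as mean (2Sm).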

Homo sapiens [8] = species: Homo sapiens; assay: Sour character at a concentration of 252 ppm (mean value); summary of the method: as §1
Homo sapiens [9] = species: Homo sapiens; assay: Bitter character at a concentration of 252 ppm (mean value)
Summary of the method: (§5)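 Trained human panel tasted aqueous solutions. Each judge reported whether there was an aftertaste and its character (sweet, bitter or bitter-sweet). The value is the percentage of judgments reporting a bitter aftertaste.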

Homo sapiens [10] = species: Homo sapiens; assay: Salty character at a concentration of 252 ppm (mean value); summary of the method: as §1
Homo sapiens [11] = species: Homo sapiens; assay: Intensity calculated on a molar basis relative to a 0.25 M sucrose solution at a concentration of 252 ppm (mean value)
Summary of the method: (§6)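 Trained human judges tasted aqueous solutions of the test compound; compounds were first required to be ≥95 weight percent pure and free of mutagenicity (five Salmonella typhimurium strains, ± microsomal activation) and of single oral dose mouse toxicity. Molar intensity I_m = perceived intensity × (0.25 M sucrose / compound molar concentration). The mean is reported with 2S_m limits; outliers were rejected at 95% confidence by t-value.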

Homo sapiens [12] = species: Homo sapiens; assay: Sour character at a concentration of 251 ppm (mean value); summary of the method: as §1
Homo sapiens [13] = species: Homo sapiens; assay: Other taste character at a concentration of 251 ppm (mean value); summary of the method: as §1
Homo sapiens [14] = species: Homo sapiens; assay: Intensity calculated on a molar basis relative to a 0.25 M sucrose solution at a concentration of 251 ppm (mean value); summary of the method: as §6
Homo sapiens [15] = species: Homo sapiens; assay: Salty character at a concentration of 251 ppm (mean value); summary of the method: as §1
Homo sapiens [16] = species: Homo sapiens; assay: Intensity calculated on a weight basis relative to an 85500 ppm sucrose solution at a concentration of 251 ppm (mean value); summary of the method: as §2
Homo sapiens [17] = species: Homo sapiens; assay: Percentage of judgments reporting an aftertaste at a concentration of 251 ppm and character thereof; Bitter; summary of the method: as §3
Homo sapiens [18] = species: Homo sapiens; assay: Sweet character at a concentration of 251 ppm (mean value); summary of the method: as §1
Homo sapiens [19] = species: Homo sapiens; assay: Bitter character at a concentration of 251 ppm (mean value); summary of the method: as §5
Homo sapiens [20] = species: Homo sapiens; assay: Sweet / Bitter character at a concentration of 251 ppm (mean value)
Homo sapiens [21] = species: Homo sapiens; assay: Experimentally determined perceived intensity of compound at a concentration of 251 ppm (mean value); summary of the method: as §4
Homo sapiens [22] = species: Homo sapiens; assay: Other taste character at a concentration of 250 ppm (mean value); summary of the method: as §1
Homo sapiens [23] = species: Homo sapiens; assay: Bitter character at a concentration of 250 ppm (mean value); summary of the method: as §5
Homo sapiens [24] = species: Homo sapiens; assay: Experimentally determined perceived intensity of compound at a concentration of 250 ppm (mean value); summary of the method: as §4
Homo sapiens [25] = species: Homo sapiens; assay: Intensity calculated on a weight basis relative to an 85500 ppm sucrose solution at a concentration of 250 ppm (mean value); summary of the method: as §2
Homo sapiens [26] = species: Homo sapiens; assay: Intensity calculated on a molar basis relative to a 0.25 M sucrose solution at a concentration of 250 ppm (mean value); summary of the method: as §6
Homo sapiens [27] = species: Homo sapiens; assay: Percentage of judgments reporting an aftertaste at a concentration of 250 ppm and character thereof; summary of the method: as §3
Homo sapiens [28] = species: Homo sapiens; assay: Sweet character at a concentration of 250 ppm (mean value); summary of the method: as §1
Homo sapiens [29] = species: Homo sapiens; assay: Sour character at a concentration of 250 ppm (mean value); summary of the method: as §1
Homo sapiens [30] = species: Homo sapiens; assay: Salty character at a concentration of 250 ppm (mean value); summary of the method: as §1
Homo sapiens [31] = species: Homo sapiens; assay: Sweet / Bitter character at a concentration of 250 ppm (mean value); 0/100
Homo sapiens [32] = species: Homo sapiens; assay: Bitter character at a concentration of 1013 ppm (mean value); summary of the method: as §5
Homo sapiens [33] = species: Homo sapiens; assay: Other taste character at a concentration of 1013 ppm (mean value)
Summary of the method: (§7)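 Trained human panel tasted aqueous solutions of each compound. Aftertaste is scored as the percentage of judgments reporting one, with its character coded sweet (s), bitter (b) or bitter-sweet (bs).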

Homo sapiens [34] = species: Homo sapiens; assay: Intensity calculated on a weight basis relative to an 85500 ppm sucrose solution at a concentration of 1013 ppm (mean value); summary of the method: as §2
Homo sapiens [35] = species: Homo sapiens; assay: Sweet character at a concentration of 1013 ppm (mean value)
Homo sapiens [36] = species: Homo sapiens; assay: Experimentally determined perceived intensity of compound at a concentration of 1013 ppm (mean value); summary of the method: as §4
Homo sapiens [37] = species: Homo sapiens; assay: Salty character at a concentration of 1013 ppm (mean value)
Homo sapiens [38] = species: Homo sapiens; assay: Sour character at a concentration of 1013 ppm (mean value)
Homo sapiens [39] = species: Homo sapiens; assay: Percentage of judgments reporting an aftertaste at a concentration of 1013 ppm and character thereof; summary of the method: as §3
Homo sapiens [40] = species: Homo sapiens; assay: Sweet / Bitter character at a concentration of 1013 ppm (mean value); 28/72
Homo sapiens [41] = species: Homo sapiens; assay: Intensity calculated on a molar basis relative to a 0.25 M sucrose solution at a concentration of 1013 ppm (mean value); summary of the method: as §6
Homo sapiens [42] = species: Homo sapiens; assay: Sweet character at a concentration of 1001 ppm (mean value)
Homo sapiens [43] = species: Homo sapiens; assay: Salty character at a concentration of 1001 ppm (mean value)
Homo sapiens [44] = species: Homo sapiens; assay: Sweet / Bitter character at a concentration of 1001 ppm (mean value)
Homo sapiens [45] = species: Homo sapiens; assay: Experimentally determined perceived intensity of compound at a concentration of 1001 ppm (mean value); summary of the method: as §4
Homo sapiens [46] = species: Homo sapiens; assay: Intensity calculated on a molar basis relative to a 0.25 M sucrose solution at a concentration of 1001 ppm (mean value)
Summary of the method: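 Panel-derived mean perceived intensity (Ip) converted to a molar basis by Im = Ip × (0.25 M / Y), where Y is the compound's molar concentration. Reference is a 0.25 M sucrose solution. Reported with limits of 2Sm.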

Homo sapiens [47] = species: Homo sapiens; assay: Other taste character at a concentration of 1001 ppm (mean value); summary of the method: as §7
Homo sapiens [48] = species: Homo sapiens; assay: Sour character at a concentration of 1001 ppm (mean value)
Homo sapiens [49] = species: Homo sapiens; assay: Bitter character at a concentration of 1001 ppm (mean value); summary of the method: as §5
Homo sapiens [50] = species: Homo sapiens; assay: Percentage of judgments reporting an aftertaste at a concentration of 1001 ppm and character thereof; Sweet; summary of the method: as §3
Homo sapiens [51] = species: Homo sapiens; assay: Intensity calculated on a weight basis relative to an 85500 ppm sucrose solution at a concentration of 1001 ppm (mean value); summary of the method: as §2
Homo sapiens [52] = species: Homo sapiens; assay: Experimentally determined perceived intensity of compound at a concentration of 4100 ppm (mean value); summary of the method: as §4

How did the Taste character (Homo sapiens [1]) turn out when `O=C(O)CCc1cccc(O)c1` was run?
Its Taste character is 0.

What about the Taste character (Homo sapiens [2]) of the same compound?
Its Taste character is 0.

And the IW (Homo sapiens [3])?
Its IW is 160.

What about the Judgments (Homo sapiens [4]) of the same compound?
Its Judgments is 8.

What about the Judgments (Homo sapiens [5]) of the same compound?
The Judgments was 38.

And the Taste character (Homo sapiens [6])?
Its Taste character is 0.

And the IP (Homo sapiens [7])?
The IP was 0.46.

And the Taste character (Homo sapiens [8])?
Its Taste character is 96.

And the Taste character (Homo sapiens [9])?
Its Taste character is 4.

What about the Taste character (Homo sapiens [10]) of the same compound?
The Taste character was 0.

And the IM (Homo sapiens [11])?
The IM was 80.

How did the Taste character (Homo sapiens [12]) turn out when `COc1ccc(C2CC(=O)c3c(O)cc(OCC(=O)[O-])cc3O2)cc1O.[Na+]` (configuration not stated) was run?
The Taste character was 0.

What about the Taste character (Homo sapiens [13]) of the same compound?
Its Taste character is 7.

And the IM (Homo sapiens [14])?
The IM was 300.

And the Taste character (Homo sapiens [15])?
The Taste character was 0.

What about the IW (Homo sapiens [16]) of the same compound?
Its IW is 270.

And the Judgments (Homo sapiens [17])?
Its Judgments is 100.

What about the Judgments (Homo sapiens [4]) of the same compound?
The Judgments was 12.

What about the Taste character (Homo sapiens [18]) of the same compound?
Its Taste character is 15.

What about the Taste character (Homo sapiens [19]) of the same compound?
The Taste character was 78.

What about the Taste character (Homo sapiens [20]) of the same compound?
Its Taste character is 16.

What about the IP (Homo sapiens [21]) of the same compound?
Its IP is 0.79.

With `O=C(O)CCc1ccc(O)c(O)c1` [DIHYDROCAFFEIC ACID] as the compound, how does the Taste character (Homo sapiens [22]) read?
The Taste character was 9.

And the Taste character (Homo sapiens [23])?
The Taste character was 15.

What about the IP (Homo sapiens [24]) of the same compound?
Its IP is 0.73.

And the IW (Homo sapiens [25])?
Its IW is 250.

And the IM (Homo sapiens [26])?
Its IM is 130.

What about the Judgments (Homo sapiens [4]) of the same compound?
The Judgments was 8.

What about the Judgments (Homo sapiens [27]) of the same compound?
The Judgments was 50.

And the Taste character (Homo sapiens [28])?
The Taste character was 0.

What about the Taste character (Homo sapiens [29]) of the same compound?
Its Taste character is 76.

And the Taste character (Homo sapiens [30])?
The Taste character was 0.

And the Taste character (Homo sapiens [31])?
The Taste character was 0.

How did the Taste character (Homo sapiens [32]) turn out when `COc1ccc(/C=C/C(=O)c2ccc(OCCCS(=O)(=O)[O-])cc2O)cc1O.[K+]` was run?
The Taste character was 59.

And the Taste character (Homo sapiens [33])?
Its Taste character is 18.

And the IW (Homo sapiens [34])?
The IW was 38.

What about the Judgments (Homo sapiens [4]) of the same compound?
The Judgments was 12.

And the Taste character (Homo sapiens [35])?
Its Taste character is 23.

What about the IP (Homo sapiens [36]) of the same compound?
Its IP is 0.45.

What about the Taste character (Homo sapiens [37]) of the same compound?
Its Taste character is 0.

And the Taste character (Homo sapiens [38])?
Its Taste character is 0.

What about the Judgments (Homo sapiens [39]) of the same compound?
The Judgments was 100.

And the Taste character (Homo sapiens [40])?
Its Taste character is 28.

What about the IM (Homo sapiens [41]) of the same compound?
The IM was 50.

For `COc1ccc(CCc2noc3cc(OCC(=O)[O-])cc(O)c23)cc1O.[Na+]`, which Taste character (Homo sapiens [42]) is on record?
The Taste character was 66.

And the Taste character (Homo sapiens [43])?
Its Taste character is 0.

What about the Taste character (Homo sapiens [44]) of the same compound?
Its Taste character is 75.

What about the IP (Homo sapiens [45]) of the same compound?
Its IP is 0.38.

And the Judgments (Homo sapiens [4])?
The Judgments was 12.

And the IM (Homo sapiens [46])?
Its IM is 36.

What about the Taste character (Homo sapiens [47]) of the same compound?
Its Taste character is 12.

What about the Taste character (Homo sapiens [48]) of the same compound?
The Taste character was 0.

And the Taste character (Homo sapiens [49])?
Its Taste character is 22.

And the Judgments (Homo sapiens [50])?
The Judgments was 100.

What about the IW (Homo sapiens [51]) of the same compound?
The IW was 32.

How did the IP (Homo sapiens [52]) turn out when `COc1ccc(-c2cc(=O)c3c(O)cc(OCCCS(=O)(=O)[O-])cc3o2)cc1O.[K+]` was run?
Its IP is 0.

And the Judgments (Homo sapiens [4])?
The Judgments was 1.
